Results published in article PMC11838921 (Journal of agricultural and food chemistry, 2024).

Experiments:
antiphenamacril mAb = experiment: ic-ELISA for sensitivity and specificity of the mAb; type: binding, Balb/c mice; settings: for Cross-reactivity: CR = IC50(analyte)/IC50(structural analogue) x 100%; for IC50: ic-ELISA, standards in 10% methanol-PBS
In short: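 Ic-ELISA with purified mAb (ascites, Protein G column). Phenamacril standards at 0–500 ng/mL (500 to 1.95 in twofold steps) in 10% methanol-PBS; 50 μL standard and 50 μL mAb per well. IC50 taken as sensitivity. Cross-reactivity run with four methoxyacrylate analogues: IC50(analyte)/IC50(analogue) × 100%.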

Au@PDA-mAb probe [1] = experiment: dual-readout immunochromatographic strip; type: binding
In short: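 Standards and analogues at 0.63–20 ng/mL in PBS with 10% methanol were applied to the strip sample pad (100 μL). Au@PDA-mAb probe sat on the conjugate pad. T line held phenamacril-OVA plus QDs-OVA; C line held anti-mouse IgG. Colour read by eye as T-line red loss against the C line. Fluorescence read as green T-line intensity under UV.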

Au@PDA-mAb probe [2] = experiment: dr-ICGA on wheat flour samples; type: binding; settings: n = 5
In short: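 Phenamacril-free flour (5 g, confirmed by LC-MS/MS) in 10 mL ultrapure water, vortexed 2 min, spiked with standard to 0.0125–0.20 mg/kg; water-only blank at 0 mg/kg. Residue redissolved in 1 mL 10% methanol-PBS, then diluted 10-fold. 100 μL applied to the strip. Read by eye as −, ± or +, with cut-offs <0.05, 0.05–0.1 and >0.1 mg/kg.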

antisera = experiment: ic-ELISA of antiserum of the immunized mouse; type: binding, Balb/c mice; settings: phenamacril at 1 μg/mL, mouse used for fusion (titer 80,000)
[3] = Jiangxi red soil; cited from earlier work
[4] = activated sludge; cited from earlier work

CO/C=C(/C(=O)OC)c1ccccc1Oc1cc(Oc2ccccc2C#N)ncn1 [Azoxystrobin]
Cross-reactivity (antiphenamacril mAb): <0.35% | Cross-reactivity (antiphenamacril mAb; listed as azoxystrobin): < 0.35% | IC50 (antiphenamacril mAb): >5,000 ng/mL

COc1c(F)c(F)c(C(=O)NCc2ncc(C(F)(F)F)cc2Cl)c(F)c1F [Fluopimomide]
Cross-reactivity (antiphenamacril mAb): <0.35% | Cross-reactivity (antiphenamacril mAb; listed as fluopimomide): < 0.35% | IC50 (antiphenamacril mAb): >5,000 ng/mL

CCOC(=O)C(C#N)=C(N)c1ccccc1 [Phenamacril, 2-cyano-3-amino-3-phenylacrylic acetate]
Cross-reactivity (antiphenamacril mAb): 100% | IC50 (antiphenamacril mAb): 17.46 ng/mL | reaction on the T line of the dual-readout strip (Au@PDA-mAb probe [1]; 20 ng/mL loaded, visual and UV readout): strong positive reaction on the T line | limit of detection (cutoff value) (Au@PDA-mAb probe [1]; dr-ICGA, colorimetric and fluorescent readout, within 10 min): 5 ng/mL | dr-ICGA visual result (dilute 10 times) (Au@PDA-mAb probe [2]; wheat flour spiked 0.0125 mg/kg): −, −, −, −, −, | dr-ICGA visual result (dilute 10 times) (Au@PDA-mAb probe [2]; wheat flour spiked 0.025 mg/kg): −, ± , −, ± , −, | dr-ICGA visual result (dilute 10 times) (Au@PDA-mAb probe [2]; wheat flour spiked 0.05 mg/kg): ±, ± , ± , ± , ± , | dr-ICGA visual result (dilute 10 times) (Au@PDA-mAb probe [2]; wheat flour spiked 0.1 mg/kg): ±, + , + , + , + , | dr-ICGA visual result (dilute 10 times) (Au@PDA-mAb probe [2]; wheat flour spiked 0.2 mg/kg): +, + , + , + , + , | inhibition rate (antisera): approximately 70.8% | mobility in soil [3]: moderately mobile | degradation [4]: degrades slowly

CO/C=C(/C(=O)OC)c1ccccc1COc1cccc(C(F)(F)F)n1 [Picoxystrobin]
Cross-reactivity (antiphenamacril mAb): <0.35% | Cross-reactivity (antiphenamacril mAb; listed as picoxystrobin): < 0.35% | IC50 (antiphenamacril mAb): >5,000 ng/mL

COC(=O)N(OC)c1ccccc1COc1ccn(-c2ccc(Cl)cc2)n1 [Pyraclostrobin]
Cross-reactivity (antiphenamacril mAb): <0.35% | Cross-reactivity (antiphenamacril mAb; listed as pyraclostrobin): < 0.35% | IC50 (antiphenamacril mAb): >5,000 ng/mL
